Screening data from PubChem BioAssay.
SENP8 block-1 = SENP8 protease inhibitors, primary screen, biochemical, luminescence; inhibition, % at 10 µM; 330,000 tested, 1.2% active; purified SENP8, Z-RLRGG-aminoluciferin cleavage; Sentrin-specific protease 8 (Homo sapiens), Q96LD8; in the data active = inhibition above about 50%
Platelet DG rel = inhibitors of platelet dense granule secretion, primary screen, cell-based, MLPCN, human platelets. human platelet-rich plasma, SFLLRN dense granule ATP release, luminescence. inhibition, %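 (compounds screened at 7.5 µM in platelet-rich plasma)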. 300,000 tested, 0.22% active. AID 1663, 2009;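 active = mean replicate score, as percent of positive control, at or above 50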
SENP1 FRET inh = human SENP1 catalytic domain inhibitors, primary screen, biochemical, FRET, uHTS. recombinant SENP1 catalytic domain, CyPet-SUMO1-YPet FRET cleavage. inhibition, % at 10 µM. 360,000 tested, 0.21% active;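 active = inhibition at least 30% at 10 µM, raw YFP signal under a set limit, fluorescence ratio 0.5 to 1.5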;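 note: 0% = enzyme with DMSO and 100% = no enzyme wells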
Target sequence (Q9P0U3 419-644 limits assumed): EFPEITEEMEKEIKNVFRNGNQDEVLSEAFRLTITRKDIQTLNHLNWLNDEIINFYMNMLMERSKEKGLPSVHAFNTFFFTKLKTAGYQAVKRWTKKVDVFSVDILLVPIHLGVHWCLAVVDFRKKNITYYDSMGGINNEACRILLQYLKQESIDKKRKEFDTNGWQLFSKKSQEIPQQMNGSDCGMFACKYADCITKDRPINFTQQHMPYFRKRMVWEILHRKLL
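Assay system – human recombinant His6-tagged SENP1 catalytic domain enzyme · Input – SENP1 enzyme, 20 pM final · Buffer or medium – Tris pH 8 buffer plus EDTA, NaCl, BME, BSA, NP40, catalase · Schedule – 50 min reaction at room temperature · Technique – FRET read of cyan and yellow fluorescence · Control set – no-enzyme wells low, DMSO-plus-enzyme wells high control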
SENP6 block = SENP6 protease inhibitors, primary screen, biochemical, luminescence, uHTS. Sentrin-specific protease 6 (Homo sapiens), Q9GZR1. Recombinant SENP6 catalytic domain, aminoluciferin luminescence. inhibition, % at 10 µM. 330,000 tested, 1.8% active. AID 2599, 2010;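 active = inhibition above about 50% at the single tested dose, limit read from the data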;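 note: plate controls were DMSO wells with enzyme for no effect and DMSO wells lacking enzyme for full effect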
SENP7 inh = SENP7 protease inhibitors, primary screen, biochemical, luminescence, uHTS; AID 434973, 2010; Sentrin-specific protease 7 (Homo sapiens), Q9BQF6; recombinant SENP7, Z-RLRGG-aminoluciferin luminescence, 40 min; 330,000 tested, 1.5% active; inhibition, % at 5 µM;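 active = inhibition above about 50% at the single test dose, limit read from the data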;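 note: plate controls were DMSO with enzyme for no effect and no enzyme buffer wells for full effect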
SENP8 block-2 = human SENP8 protease inhibitors, primary screen, biochemical, fluorescence, Nedd8 protein substrate, uHTS | 360,000 tested, 0.64% active | Sentrin-specific protease 8 (Homo sapiens), Q96LD8 | inhibition, % at 20 µM | recombinant SENP8; in the data active = inhibition mostly above about 40%, no sharp cut-off; inactive = mostly below about 27%
SENP8 conf = SENP8 protease inhibitors, retest, confirmation, biochemical, luminescence, single concentration | inhibition, % at 12.5 µM | 6,200 tested, 40% active | shares compounds with SENP7 inh | AID 488912, 2010 | Recombinant SENP8, Z-RLRGG-aminoluciferin luminescence, 60 min;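 active = mean inhibition across replicates above about 50%, limit read from the data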
SENP6 conf = SENP6 protease inhibitors, confirmation, biochemical, luminescence, single concentration; 6,200 tested, 58% active; shares compounds with SENP7 inh; recombinant SENP6, Z-RLRGG-aminoluciferin luminescence; inhibition, % at 12.5 µM
SENP7 confirm = SENP7 protease inhibitors, retest, confirmation, biochemical, luminescence, single concentration; inhibition, % at 12.5 µM; recombinant SENP7, Z-RLRGG-aminoluciferin luminescence, 40 min; 6,200 tested, 69% active; shares compounds with SENP7 inh
Casp3 SENP sel = caspase-3 protease inhibitors, confirmation, selectivity assay for SENP inhibitor project, biochemical, single concentration. purified caspase-3, Z-DEVD-aminoluciferin luminescence, 60 min. inhibition, % at 12.5 µM. shares compounds with SENP7 inh. 6,200 tested, 60% active;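 active = mean inhibition above about 50%, limit read from the data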;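 note: plate controls were enzyme with DMSO for no effect and wells without caspase-3 for full effect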
Target sequence (P42574 28-227 limits assumed): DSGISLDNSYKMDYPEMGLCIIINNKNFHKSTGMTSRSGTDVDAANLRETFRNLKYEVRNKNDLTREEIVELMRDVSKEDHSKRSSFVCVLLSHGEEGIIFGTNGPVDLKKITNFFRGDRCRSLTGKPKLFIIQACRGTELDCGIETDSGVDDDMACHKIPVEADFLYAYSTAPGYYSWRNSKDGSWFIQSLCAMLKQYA
SENP luc ctr = interferes with luciferase luminescence in SENP counter-screen. shares compounds with SENP7 inh. Pre-incubated SENP8/Z-RLRGG-aminoluciferin, luciferase luminescence interference. inhibition, % at 12.5 µM. 6,200 tested, 39% active. AID 488919;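 active = mean inhibition above about 50% when retested at one dose, limit read from the data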;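 note: plate controls were DMSO wells with completed reaction for no effect and substrate without enzyme for full effect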
* marks the source's active call; other numbers are inactive results. A selection: hits, their analogues and other compounds. The true share with any hit is near 2.6%.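 Rule for the calls, unless noted: active = mean inhibition above about 50% in the one-dose retest (limit read from the data); inactive = the rest.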

CCN(CC)S(=O)(=O)c1ccc(N2CCCC2)c(NC(=O)c2ccc(N3CCCC3=O)cc2)c1 was read as SENP8 block-1 -3, Platelet DG rel -13, SENP1 FRET inh -1, SENP6 block -10, SENP7 inh 0 and SENP8 block-2 3.
Screening CN(C)c1ccc(-c2nc3ccccc3c(=O)[nH]2)cc1 returned SENP8 block-1 88*, Platelet DG rel inconclusive, SENP1 FRET inh -14, SENP6 block 98*, SENP7 inh 95*, SENP8 block-2 inactive, SENP8 conf 41, SENP6 conf 95*, SENP7 confirm 100*, Casp3 SENP sel 89* and SENP luc ctr 5.
`CCOC(=O)c1cnc(Nc2nc3ccccc3o2)nc1C` gave SENP8 block-1 80*, Platelet DG rel 17, SENP1 FRET inh 1, SENP6 block 84*, SENP7 inh 95*, SENP8 block-2 0, SENP8 conf 74*, SENP6 conf 75*, SENP7 confirm 99*, Casp3 SENP sel 93* and SENP luc ctr 34.
COc1cc(/C=N/NC(=O)c2ccoc2C)ccc1O was read as SENP8 block-1 60*, Platelet DG rel 12, SENP1 FRET inh 2, SENP6 block 68*, SENP7 inh 61*, SENP8 block-2 -22, SENP8 conf 66*, SENP6 conf 64*, SENP7 confirm 89*, Casp3 SENP sel 89* and SENP luc ctr 69*.
Cc1nnc(N/N=C/c2cc([N+](=O)[O-])c(N3CCC(C)CC3)cc2N2CCC(C)CC2)n1N was read as SENP8 block-1 -3, Platelet DG rel 3, SENP1 FRET inh 0, SENP6 block 17, SENP7 inh 4 and SENP8 block-2 34.
`COc1ccc(C2C(=O)c3ccccc3C2=O)cc1` gave SENP8 block-1 62*, Platelet DG rel 8, SENP1 FRET inh -1, SENP6 block 57*, SENP7 inh 12, SENP8 block-2 -19, SENP8 conf -8, SENP6 conf 67*, SENP7 confirm 91*, Casp3 SENP sel 84* and SENP luc ctr 62*.
Screening COC(=O)c1sc(NC(=S)NC(=O)c2ccccc2)nc1C returned SENP8 block-1 8, Platelet DG rel -4, SENP1 FRET inh -1, SENP6 block 37, SENP7 inh 12 and SENP8 block-2 18.
CCOc1ccc(S(=O)(=O)N2CCCCC2)cc1NC(=O)c1c(CC)noc1C was read as SENP8 block-1 -5, Platelet DG rel 9, SENP1 FRET inh 0, SENP6 block -1, SENP7 inh 7 and SENP8 block-2 4.
COc1cccc(C(=O)O/N=C(\N)c2ccc(C)cc2)c1 was read as SENP8 block-1 57*, Platelet DG rel 9, SENP1 FRET inh 2, SENP6 block 73*, SENP7 inh 83*, SENP8 block-2 9, SENP8 conf 74*, SENP6 conf 76*, SENP7 confirm 93*, Casp3 SENP sel 79* and SENP luc ctr 58*.
For CC(=C/c1ccco1)/C=N/N1CCN(c2ccccc2)CC1 the results were SENP8 block-1 92*, Platelet DG rel 35, SENP1 FRET inh -2, SENP6 block 97*, SENP7 inh 95*, SENP8 block-2 13, SENP8 conf 3, SENP6 conf 54*, SENP7 confirm 34, Casp3 SENP sel 68* and SENP luc ctr 16.
`O=C(Nc1cccnc1)c1ccc(Oc2ccccc2)cc1` gave SENP8 block-1 78*, Platelet DG rel 17, SENP1 FRET inh 2, SENP6 block 90*, SENP7 inh 89*, SENP8 block-2 31, SENP8 conf 85*, SENP6 conf 88*, SENP7 confirm 98*, Casp3 SENP sel 85* and SENP luc ctr 70*.
Screening Cc1c(C(=O)N2c3ccccc3CC2C)oc2ccccc12 (centres undefined) returned SENP8 block-1 68*, Platelet DG rel 7, SENP1 FRET inh -2, SENP6 block 80*, SENP7 inh 62*, SENP8 block-2 15, SENP8 conf 78*, SENP6 conf 77*, SENP7 confirm 90*, Casp3 SENP sel 51* and SENP luc ctr 50.
For CC(C)(C)C(=O)CSc1ncnc2c1cnn2-c1ccccc1 the results were SENP8 block-1 -16, Platelet DG rel -13, SENP1 FRET inh -1, SENP6 block -42, SENP7 inh 16 and SENP8 block-2 -36.
For CCCC1(c2ccccc2)NC(=O)N(CC(=O)Nc2cc(C)ccc2OC)C1=O (centres undefined) the results were SENP8 block-1 -4, Platelet DG rel 9, SENP1 FRET inh -1, SENP6 block -12, SENP7 inh -6 and SENP8 block-2 18.
For COc1ccc(OCCN2CCC(C(=O)NC(C)c3cccc4ccccc34)CC2)cc1 (centres undefined) the results were SENP1 FRET inh 0 and SENP8 block-2 -2.
`Fc1ccc2nc(Nc3nc4cc5c(cc4s3)OCCO5)sc2c1` gave SENP8 block-1 52*, Platelet DG rel 35, SENP1 FRET inh -48, SENP6 block 71*, SENP7 inh 35, SENP8 block-2 -431, SENP8 conf -6, SENP6 conf 17, SENP7 confirm 19, Casp3 SENP sel 7 and SENP luc ctr -2.
For COCCSc1ccccc1C(=O)NCc1cccnc1 the results were SENP8 block-1 0, Platelet DG rel 1, SENP1 FRET inh -1, SENP6 block -4, SENP7 inh 1 and SENP8 block-2 8.
